The values that follow come from ChEMBL document CHEMBL4837248, “Discovery and SAR Evolution of Pyrazole Azabicyclo[3.2.1]octane Sulfonamides as a Novel Class of Non-Covalent N-Acylethanolamine-Hydrolyzing Acid Amidase (NAAA) Inhibitors for Oral Administration” (J Med Chem, 2021).

Each structure is given as a SMILES string. Active and inactive are the calls of the source. The rule behind the calls is not given here.

In one assay the target is T1, N-acylethanolamine-hydrolyzing acid amidase (Homo sapiens) (UniProt Q02083).
T1 sequence (whole entry): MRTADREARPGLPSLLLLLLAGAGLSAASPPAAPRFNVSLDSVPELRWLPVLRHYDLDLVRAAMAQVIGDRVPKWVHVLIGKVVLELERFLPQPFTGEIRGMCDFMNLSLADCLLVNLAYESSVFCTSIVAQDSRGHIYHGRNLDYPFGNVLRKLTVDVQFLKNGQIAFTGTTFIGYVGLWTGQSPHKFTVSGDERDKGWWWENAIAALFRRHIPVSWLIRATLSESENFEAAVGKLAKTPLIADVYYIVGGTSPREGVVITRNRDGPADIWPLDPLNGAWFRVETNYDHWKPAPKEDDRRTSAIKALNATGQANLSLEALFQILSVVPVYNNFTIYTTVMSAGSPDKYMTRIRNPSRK
Description: Inhibition of ARN14686 probe binding to human NAAA expressed in HEK293 cells preincubated for 2 hrs followed by ARN14686 probe addition and measured after 4 hrs by fluorescence assay. To be noted: time 6.0 hrs. It is filed as cell-based. The essentials: (§1)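 Lysosomal enrichment (0.5 mg/mL) from HEK293 cells overexpressing human NAAA was preincubated 2 h at 37 °C with compound at a final 20 μM (2% DMSO); DMSO-only controls were included. ARN14686 probe (20 μM) was then added at 37 °C for 15 min or 4 h. An Alexa Fluor 545 azide was attached by CuSO4/TCEP/TBTA click chemistry (2 h, 25 °C). Read-out was SDS-PAGE in-gel fluorescence at 532 nm, with Coomassie loading control.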
Regarding `CCOCc1cnc(O[C@H]2C[C@H]3CC[C@@H](C2)N3S(=O)(=O)c2c(C)n[nH]c2C)cn1`, the inhibition entry is “inactive”.

The target in the next assay is T1, N-acylethanolamine-hydrolyzing acid amidase (Homo sapiens). Description: Inhibition of ARN14686 probe binding to human NAAA expressed in HEK293 cells preincubated for 2 hrs followed by ARN14686 probe addition and measured after 15 mins by fluorescence assay. The assay is classed as cell-based. The note with it: time 135.0 min. The essentials: as §1
As to `CCOCc1cnc(O[C@H]2C[C@H]3CC[C@@H](C2)N3S(=O)(=O)c2c(C)n[nH]c2C)cn1`, the inhibition result was “Active”.

For a further assay the target is unchanged. Nature of the assay: Inhibition of recombinant human NAAA expressed in HEK293 cells using PAMCA as fluorogenic substrate at 50 uM preincubated for 30 mins followed by substrate addition and measured after 50 mins by fluorescence assay relative to control.
Details: not given
It is filed as cell-based. The essentials:
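Lysosomal-type enzyme-enriched lysate from HEK-293 cells stably expressing human NAAA (4 μg protein), preincubated 30 min with compound or 5% DMSO in 100 mM citrate/phosphate pH 4.5 with 3.0 mM DTT, 0.1% NP40, 0.05% BSA, 150 mM NaCl. Reaction started with PAMCA substrate (2 μM), run 50 min at 37 °C. Fluorescence read at ex 355/em 460 nm against enzyme-free background.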
As for `Cc1nn(C)c(C)c1S(=O)(=O)N1CCC(Oc2cnccn2)CC1`, the inhibition is less than 10%. Same read-out and setting: for `Cc1n[nH]c(C)c1S(=O)(=O)N1CC(Oc2cnccn2)C1` the value was less than 10%; for `Cc1n[nH]c(C)c1C(=O)N1CCC(Oc2cnccn2)CC1`, less than 10%; for `Cc1cnn(C)c1S(=O)(=O)N1CCC(Oc2cnccn2)CC1`, less than 10%. `COc1n[nH]c(C)c1S(=O)(=O)N1CCC(Oc2cnccn2)CC1`: the inhibition was less than 10%. On the same count and under the same terms, for `Cc1n[nH]c(C)c1S(=O)(=O)N1C[C@H]2CCC[C@@H](C1)[C@H]2Oc1cnccn1` the value was less than 10%; for `Cc1n[nH]c(C)c1S(=O)(=O)N1[C@@H]2CC[C@H]1C[C@H](Oc1cnccn1)C2`, less than 10%. On the same count and under the same terms, for `Cc1n[nH]c(C)c1S(=O)(=O)N1CCC(c2cnccn2)CC1` the value was less than 10%; for `Cc1n[nH]cc1S(=O)(=O)N1CCC(Oc2cnccn2)CC1`, less than 10%. On the same count and under the same terms, for `O=S(=O)(c1cn[nH]c1)N1CCC(Oc2cnccn2)CC1` the value was less than 10%; for `Cc1noc(C)c1S(=O)(=O)N1CCC(Oc2cnccn2)CC1`, less than 10%. Regarding `Cc1n[nH]c(C)c1S(=O)(=O)N1CCC(Nc2cnccn2)CC1`, the inhibition is less than 10%. On the same count and under the same terms, to `Cc1n[nH]c(C)c1S(=O)(=O)N1CCC(Cc2cnccn2)CC1` belongs less than 10%. As to `Cc1n[nH]c(C)c1S(=O)(=O)N[C@H]1CC[C@H](Oc2cnccn2)CC1`, the inhibition was less than 10%.
